Test [1] addresses Cyclin-dependent kinase 12 (Homo sapiens) (UniProt Q9NYV4). Description: Inhibition of human recombinant CRK7 at 40 nM in presence of ATP by radiometric assay relative to control.
The target of test [2] is T1, NUAK family SNF1-like kinase 2 (Homo sapiens) (UniProt Q9H093).
T1 sequence (whole entry): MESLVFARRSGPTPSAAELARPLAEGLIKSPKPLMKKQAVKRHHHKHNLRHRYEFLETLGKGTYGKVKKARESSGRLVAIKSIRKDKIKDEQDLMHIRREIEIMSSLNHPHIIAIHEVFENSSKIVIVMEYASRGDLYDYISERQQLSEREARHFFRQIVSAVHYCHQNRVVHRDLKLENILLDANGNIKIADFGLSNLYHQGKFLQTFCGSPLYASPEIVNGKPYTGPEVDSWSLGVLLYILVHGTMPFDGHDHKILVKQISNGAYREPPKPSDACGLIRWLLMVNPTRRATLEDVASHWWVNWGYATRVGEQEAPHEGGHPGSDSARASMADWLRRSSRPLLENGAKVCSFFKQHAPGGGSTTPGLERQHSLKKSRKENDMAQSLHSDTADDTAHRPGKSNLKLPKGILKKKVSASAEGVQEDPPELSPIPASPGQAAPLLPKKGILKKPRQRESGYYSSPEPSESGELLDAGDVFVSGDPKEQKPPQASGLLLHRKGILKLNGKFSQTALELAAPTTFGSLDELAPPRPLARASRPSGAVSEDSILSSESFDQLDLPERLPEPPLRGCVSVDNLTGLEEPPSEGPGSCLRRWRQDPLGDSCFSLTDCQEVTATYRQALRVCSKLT
Put plainly: Inhibition of human recombinant NuaK2 at 40 nM in presence of ATP by radiometric assay relative to control.

In test [3] the target is T2, Activin receptor type-1 (Homo sapiens) (UniProt Q04771).
T2 sequence (whole entry): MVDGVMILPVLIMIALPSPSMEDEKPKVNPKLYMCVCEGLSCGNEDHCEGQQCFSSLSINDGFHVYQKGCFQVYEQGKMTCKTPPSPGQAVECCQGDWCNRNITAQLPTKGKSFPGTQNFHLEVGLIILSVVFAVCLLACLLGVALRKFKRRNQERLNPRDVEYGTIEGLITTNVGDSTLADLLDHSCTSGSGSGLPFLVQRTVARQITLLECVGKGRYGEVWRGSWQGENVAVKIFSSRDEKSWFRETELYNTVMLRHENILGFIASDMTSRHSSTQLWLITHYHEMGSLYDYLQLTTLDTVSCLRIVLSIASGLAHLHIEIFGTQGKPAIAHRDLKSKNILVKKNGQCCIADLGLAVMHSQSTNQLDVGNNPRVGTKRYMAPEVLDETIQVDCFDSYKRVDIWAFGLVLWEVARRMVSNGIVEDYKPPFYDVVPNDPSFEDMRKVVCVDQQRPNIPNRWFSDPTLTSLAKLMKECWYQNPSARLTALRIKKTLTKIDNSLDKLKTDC
Description: Inhibition of human recombinant ALK2 at 40 nM related to control ULK1. In a few lines:
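Radiometric activity assays in a panel of 327 human recombinant kinases, each run in duplicate at one inhibitor concentration. Activity remaining is expressed as percent of vehicle control, and percent inhibition is calculated as 100% minus percent activity remaining.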

Test [4] concerns the target Maternal embryonic leucine zipper kinase (Homo sapiens) (UniProt Q14680). Put plainly: Inhibition of human recombinant MELK at 500 nM related to control ULK1.
Test [5] deals with T3, Serine/threonine-protein kinase Nek3 (Homo sapiens) (UniProt P51956).
T3 sequence (whole entry): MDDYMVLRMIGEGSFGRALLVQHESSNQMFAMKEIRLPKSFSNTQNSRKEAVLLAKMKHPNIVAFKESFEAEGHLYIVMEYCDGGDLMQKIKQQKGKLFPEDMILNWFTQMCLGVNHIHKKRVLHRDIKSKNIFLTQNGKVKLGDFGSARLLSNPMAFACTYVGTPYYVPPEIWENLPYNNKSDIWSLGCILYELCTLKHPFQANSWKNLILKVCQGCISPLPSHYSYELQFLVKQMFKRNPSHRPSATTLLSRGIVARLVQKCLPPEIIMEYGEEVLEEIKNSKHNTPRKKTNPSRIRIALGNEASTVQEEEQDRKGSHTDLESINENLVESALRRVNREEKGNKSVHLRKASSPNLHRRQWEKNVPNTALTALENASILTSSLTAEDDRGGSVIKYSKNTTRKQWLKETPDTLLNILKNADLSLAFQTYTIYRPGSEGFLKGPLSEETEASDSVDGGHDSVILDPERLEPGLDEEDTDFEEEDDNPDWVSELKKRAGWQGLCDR
Put plainly: Inhibition of human recombinant NEK3 at 500 nM related to control ULK1.

Test [6] deals with Serine/threonine-protein kinase PAK 5 (Homo sapiens) (UniProt Q9P286). Description: Inhibition of human recombinant PAK5 at 500 nM related to control ULK1.
For test [7], the target named is Tyrosine-protein kinase BTK (Homo sapiens) (UniProt Q06187). Description: Inhibition of human recombinant BTK at 15 nM in presence of ATP by radiometric assay relative to control.
In test [8] the target is Epithelial discoidin domain-containing receptor 1 (Homo sapiens) (UniProt Q08345). Put plainly: Inhibition of human recombinant DDR1 at 15 nM in presence of ATP by radiometric assay relative to control.
Test [9] concerns the target Platelet-derived growth factor receptor beta (Homo sapiens) (UniProt P09619). Description: Inhibition of human recombinant PDGFRb at 15 nM in presence of ATP by radiometric assay relative to control.
Test [10] deals with T4, Serine/threonine-protein kinase NLK (Homo sapiens) (UniProt Q9UBE8).
T4 sequence (whole entry): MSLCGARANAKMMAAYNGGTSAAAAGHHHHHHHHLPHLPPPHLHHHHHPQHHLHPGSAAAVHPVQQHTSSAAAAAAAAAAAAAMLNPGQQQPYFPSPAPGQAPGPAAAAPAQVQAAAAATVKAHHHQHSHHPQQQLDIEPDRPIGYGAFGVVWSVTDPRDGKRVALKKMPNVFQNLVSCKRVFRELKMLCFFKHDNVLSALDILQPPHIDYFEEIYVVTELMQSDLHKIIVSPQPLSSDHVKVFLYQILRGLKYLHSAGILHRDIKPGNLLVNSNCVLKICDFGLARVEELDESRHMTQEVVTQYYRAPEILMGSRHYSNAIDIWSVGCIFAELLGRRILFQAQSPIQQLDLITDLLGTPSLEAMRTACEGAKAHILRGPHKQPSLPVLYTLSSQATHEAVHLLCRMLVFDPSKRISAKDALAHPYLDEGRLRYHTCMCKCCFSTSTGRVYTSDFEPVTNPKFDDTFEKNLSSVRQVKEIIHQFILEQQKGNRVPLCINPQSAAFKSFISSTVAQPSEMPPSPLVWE
Description: Inhibition of human recombinant NLK at 15 nM related to control ULK1.

Chain of Platelet-derived growth factor receptor beta (Homo sapiens) (P09619 whole entry): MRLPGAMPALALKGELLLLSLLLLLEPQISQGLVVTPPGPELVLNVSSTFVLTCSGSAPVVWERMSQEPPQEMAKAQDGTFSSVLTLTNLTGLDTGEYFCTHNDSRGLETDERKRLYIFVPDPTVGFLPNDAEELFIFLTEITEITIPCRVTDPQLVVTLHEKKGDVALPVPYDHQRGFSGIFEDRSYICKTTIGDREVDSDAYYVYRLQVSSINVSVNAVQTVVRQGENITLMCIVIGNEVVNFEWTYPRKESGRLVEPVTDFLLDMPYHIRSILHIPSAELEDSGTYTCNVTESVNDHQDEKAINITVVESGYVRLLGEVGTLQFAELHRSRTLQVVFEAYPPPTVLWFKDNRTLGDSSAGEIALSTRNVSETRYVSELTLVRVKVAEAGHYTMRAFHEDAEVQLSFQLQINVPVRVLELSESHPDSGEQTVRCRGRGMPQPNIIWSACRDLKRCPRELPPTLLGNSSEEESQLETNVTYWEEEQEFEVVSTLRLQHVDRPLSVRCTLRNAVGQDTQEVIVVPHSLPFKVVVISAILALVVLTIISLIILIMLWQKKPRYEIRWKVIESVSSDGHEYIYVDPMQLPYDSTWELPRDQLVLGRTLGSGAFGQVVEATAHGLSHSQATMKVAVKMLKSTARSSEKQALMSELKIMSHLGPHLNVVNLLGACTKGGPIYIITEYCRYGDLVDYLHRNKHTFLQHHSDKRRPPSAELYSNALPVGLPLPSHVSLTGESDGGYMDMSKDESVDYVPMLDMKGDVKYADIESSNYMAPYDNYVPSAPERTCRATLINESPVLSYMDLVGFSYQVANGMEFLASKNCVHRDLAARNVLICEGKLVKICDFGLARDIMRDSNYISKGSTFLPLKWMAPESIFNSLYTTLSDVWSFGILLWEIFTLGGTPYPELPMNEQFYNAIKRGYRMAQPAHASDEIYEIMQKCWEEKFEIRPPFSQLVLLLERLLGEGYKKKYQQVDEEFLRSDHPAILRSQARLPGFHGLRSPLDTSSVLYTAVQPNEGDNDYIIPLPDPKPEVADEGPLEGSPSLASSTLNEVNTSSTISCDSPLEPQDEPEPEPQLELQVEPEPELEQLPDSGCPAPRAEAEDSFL
Chain of Cyclin-dependent kinase 12 (Homo sapiens) (Q9NYV4 whole entry, looked up): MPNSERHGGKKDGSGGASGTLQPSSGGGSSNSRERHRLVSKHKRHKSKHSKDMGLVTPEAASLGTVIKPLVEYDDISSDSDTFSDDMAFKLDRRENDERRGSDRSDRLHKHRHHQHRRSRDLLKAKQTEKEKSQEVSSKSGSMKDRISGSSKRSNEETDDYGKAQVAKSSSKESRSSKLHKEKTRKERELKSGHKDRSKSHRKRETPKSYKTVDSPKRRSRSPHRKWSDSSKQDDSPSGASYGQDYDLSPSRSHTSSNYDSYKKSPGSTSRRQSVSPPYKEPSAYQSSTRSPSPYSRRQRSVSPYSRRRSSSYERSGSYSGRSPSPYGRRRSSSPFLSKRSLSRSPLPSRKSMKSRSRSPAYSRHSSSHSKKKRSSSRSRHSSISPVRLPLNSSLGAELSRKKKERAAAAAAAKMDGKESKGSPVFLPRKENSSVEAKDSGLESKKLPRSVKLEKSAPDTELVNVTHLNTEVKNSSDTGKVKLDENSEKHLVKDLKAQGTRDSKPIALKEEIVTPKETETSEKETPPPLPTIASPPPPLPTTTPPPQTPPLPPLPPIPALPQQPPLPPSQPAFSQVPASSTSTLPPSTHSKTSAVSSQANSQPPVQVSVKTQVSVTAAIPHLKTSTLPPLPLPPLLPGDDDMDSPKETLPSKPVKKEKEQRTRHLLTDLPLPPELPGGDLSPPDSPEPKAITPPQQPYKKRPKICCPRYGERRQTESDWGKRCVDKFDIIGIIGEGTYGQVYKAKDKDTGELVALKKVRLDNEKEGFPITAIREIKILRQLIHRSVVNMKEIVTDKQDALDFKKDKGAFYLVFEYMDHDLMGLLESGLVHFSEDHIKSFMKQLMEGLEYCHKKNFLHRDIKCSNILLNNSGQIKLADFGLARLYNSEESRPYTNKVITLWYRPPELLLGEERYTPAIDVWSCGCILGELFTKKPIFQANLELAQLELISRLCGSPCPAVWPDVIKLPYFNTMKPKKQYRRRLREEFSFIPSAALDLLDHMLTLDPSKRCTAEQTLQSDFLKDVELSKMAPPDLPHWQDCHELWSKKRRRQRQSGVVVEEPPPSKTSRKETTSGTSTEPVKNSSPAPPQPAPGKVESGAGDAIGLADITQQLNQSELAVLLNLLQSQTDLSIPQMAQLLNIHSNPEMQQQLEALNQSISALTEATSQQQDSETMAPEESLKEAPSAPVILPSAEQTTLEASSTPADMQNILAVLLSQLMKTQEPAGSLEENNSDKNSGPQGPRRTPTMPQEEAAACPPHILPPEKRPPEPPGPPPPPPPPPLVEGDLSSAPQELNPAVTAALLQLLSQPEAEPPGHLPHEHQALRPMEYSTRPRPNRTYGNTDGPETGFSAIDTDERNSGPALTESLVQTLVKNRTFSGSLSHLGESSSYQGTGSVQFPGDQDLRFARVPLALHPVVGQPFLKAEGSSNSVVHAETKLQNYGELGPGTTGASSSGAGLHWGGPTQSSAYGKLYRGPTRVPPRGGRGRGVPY
Chain of Epithelial discoidin domain-containing receptor 1 (Homo sapiens) (Q08345 whole entry, the tested form may be a part): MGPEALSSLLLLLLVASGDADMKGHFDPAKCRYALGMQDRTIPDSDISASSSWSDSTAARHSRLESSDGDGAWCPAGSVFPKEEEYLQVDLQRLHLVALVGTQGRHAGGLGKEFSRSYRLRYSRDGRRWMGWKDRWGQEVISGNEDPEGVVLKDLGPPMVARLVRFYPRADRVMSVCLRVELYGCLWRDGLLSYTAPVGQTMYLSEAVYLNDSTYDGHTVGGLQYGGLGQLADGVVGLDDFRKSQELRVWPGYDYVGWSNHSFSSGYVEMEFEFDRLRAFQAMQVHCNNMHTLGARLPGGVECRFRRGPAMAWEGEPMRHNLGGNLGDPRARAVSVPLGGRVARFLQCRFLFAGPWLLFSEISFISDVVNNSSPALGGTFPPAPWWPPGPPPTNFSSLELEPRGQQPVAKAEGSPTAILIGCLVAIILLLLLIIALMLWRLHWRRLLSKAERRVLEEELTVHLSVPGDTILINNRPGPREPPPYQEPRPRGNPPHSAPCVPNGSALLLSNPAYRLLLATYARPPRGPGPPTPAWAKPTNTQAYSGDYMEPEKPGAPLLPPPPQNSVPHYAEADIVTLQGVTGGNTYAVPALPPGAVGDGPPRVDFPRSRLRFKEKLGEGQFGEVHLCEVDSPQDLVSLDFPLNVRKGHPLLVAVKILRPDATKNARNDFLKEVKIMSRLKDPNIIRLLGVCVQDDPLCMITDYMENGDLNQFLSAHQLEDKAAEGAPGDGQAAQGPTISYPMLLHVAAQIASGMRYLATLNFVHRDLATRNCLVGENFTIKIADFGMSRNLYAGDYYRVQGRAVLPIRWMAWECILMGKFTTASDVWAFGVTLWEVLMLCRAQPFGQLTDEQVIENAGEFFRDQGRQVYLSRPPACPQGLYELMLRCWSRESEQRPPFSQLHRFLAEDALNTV
Chain of Tyrosine-protein kinase BTK (Homo sapiens) (Q06187 whole entry, the tested form may be a part): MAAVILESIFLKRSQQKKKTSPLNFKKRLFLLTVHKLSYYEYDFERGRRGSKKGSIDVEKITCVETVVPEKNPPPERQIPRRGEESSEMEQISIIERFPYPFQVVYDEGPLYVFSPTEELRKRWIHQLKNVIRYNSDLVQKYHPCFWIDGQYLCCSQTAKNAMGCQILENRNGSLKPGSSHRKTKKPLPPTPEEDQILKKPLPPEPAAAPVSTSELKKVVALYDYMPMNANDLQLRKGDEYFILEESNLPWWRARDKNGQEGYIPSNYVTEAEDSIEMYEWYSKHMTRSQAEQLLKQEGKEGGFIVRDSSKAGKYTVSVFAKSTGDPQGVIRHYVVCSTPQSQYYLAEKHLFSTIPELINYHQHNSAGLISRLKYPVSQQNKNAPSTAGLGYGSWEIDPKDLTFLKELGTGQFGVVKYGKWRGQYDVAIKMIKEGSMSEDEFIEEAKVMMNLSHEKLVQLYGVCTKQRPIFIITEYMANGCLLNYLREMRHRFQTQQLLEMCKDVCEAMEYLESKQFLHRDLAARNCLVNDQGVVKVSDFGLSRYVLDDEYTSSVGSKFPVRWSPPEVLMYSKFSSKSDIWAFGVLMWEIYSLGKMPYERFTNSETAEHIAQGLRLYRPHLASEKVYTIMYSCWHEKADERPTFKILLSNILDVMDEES
Chain of Serine/threonine-protein kinase PAK 5 (Homo sapiens) (Q9P286 whole entry, looked up): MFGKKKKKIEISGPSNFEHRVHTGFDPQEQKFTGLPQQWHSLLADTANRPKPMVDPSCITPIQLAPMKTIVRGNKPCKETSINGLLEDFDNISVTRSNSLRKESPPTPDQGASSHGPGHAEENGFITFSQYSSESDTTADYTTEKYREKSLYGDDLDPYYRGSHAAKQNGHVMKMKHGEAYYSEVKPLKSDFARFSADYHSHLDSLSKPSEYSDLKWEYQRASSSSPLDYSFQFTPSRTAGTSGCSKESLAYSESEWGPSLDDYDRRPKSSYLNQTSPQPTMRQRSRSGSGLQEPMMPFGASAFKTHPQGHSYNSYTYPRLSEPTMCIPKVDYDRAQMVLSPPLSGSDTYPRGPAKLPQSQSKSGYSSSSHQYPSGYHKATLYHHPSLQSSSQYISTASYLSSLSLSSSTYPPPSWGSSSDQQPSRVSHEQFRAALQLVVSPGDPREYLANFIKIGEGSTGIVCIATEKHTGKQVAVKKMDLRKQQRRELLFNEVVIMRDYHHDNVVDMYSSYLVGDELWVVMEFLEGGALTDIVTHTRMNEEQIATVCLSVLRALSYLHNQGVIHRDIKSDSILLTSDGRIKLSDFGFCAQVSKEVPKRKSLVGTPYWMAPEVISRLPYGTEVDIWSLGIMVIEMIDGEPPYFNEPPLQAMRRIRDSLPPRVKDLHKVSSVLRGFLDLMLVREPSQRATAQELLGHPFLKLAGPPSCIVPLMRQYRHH

On to `O=C(N[C@@H](C1CC1)C(F)(F)F)c1cc(-c2cnn3cc(-c4ccc(F)cc4)cnc23)cs1`, for which the inhibition amounted to 7% in [1] and 3% in [2]. Also, the fold change (FC) in test [3] turned out to be 0.77.
On to `CNC(=O)c1ccccc1Oc1nc(Nc2cc(OC)c(OC)c(OC)c2)ncc1Br`, for which the fold change (FC) in test [4] turned out to be 0; in [5] it was 0.09; in [6], 0.07.
Turning to `CC(C)[C@H](NC(=O)c1cc(-c2cnn3cc(-c4ccc(OCCN5CCCCC5)cc4)cnc23)cs1)C(F)(F)F`, the inhibition in test [7] stood at 0%; in test [8], 78%; in [9], 0%. Further, the fold change (FC) in [10] came out at 0.1.

As usually defined, the inhibition is the percentage by which the read-out fell short of the control.

Source of the values: ChEMBL document CHEMBL5653631, “A Potent and Selective ULK1 Inhibitor Suppresses Autophagy and Sensitizes Cancer Cells to Nutrient Stress” (iScience, 2018).
